# Experiments:
# Plasmodium falciparum [1] = test: In vitro antimalarial activity against Plasmodium falciparum Indochina W2; type: functional, organism-based
# Outline: (§1)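 Compound dissolved in DMSO and 70% ethanol, then diluted in RPMI 1640 with 10% human plasma and tested over (1.56-100) × 10^-9 M. Parasites at 0.5% parasitemia, 1% hematocrit, incubated 24 h with compound before [3H]hypoxanthine was added, then a further 18 h. Read-out is [3H]hypoxanthine uptake. IC50 obtained by nonlinear regression of concentration-response data.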
# Plasmodium falciparum [2] = test: In vitro antimalarial activity against Plasmodium falciparum D6 Sierra Leone; type: functional, organism-based; outline: as §1
# Plasmodium berghei [3] = test: Antimalarial activity for Plasmodium berghei infected mice (Mus musculus) (n=5) at 20 mg/kg/day; type: functional
# Plasmodium berghei [4] = test: Antimalarial activity for Plasmodium berghei infected mice (Mus musculus) (n=5) at 320 mg/kg/day; type: functional
# Plasmodium berghei [5] = test: Antimalarial activity for Plasmodium berghei infected mice (Mus musculus) (n=5) at 80 mg/kg/day; type: functional
SMILES,IC50 (Plasmodium falciparum [1]),IC50 (Plasmodium falciparum [2]),No. of mice cured (Plasmodium berghei [3]),No. of mice cured (Plasmodium berghei [4]),No. of mice cured (Plasmodium berghei [5])
C[C@H]1[C@@H](O[C@@H]2O[C@H](CO)[C@@H](O[C@@H]3O[C@H](CO)[C@@H](O)[C@H](O)[C@H]3O)[C@H](O)[C@H]2O)O[C@@H]2O[C@@]3(C)CC[C@H]4[C@H](C)CC[C@@H]1[C@@]24OO3,0.171 µg/mL,0.71 µg/mL,,,
C[C@H]1[C@@H](O[C@@H]2O[C@H](CO)[C@@H](O)[C@H](O)[C@H]2O)O[C@@H]2O[C@@]3(C)CC[C@H]4[C@H](C)CC[C@@H]1[C@@]24OO3,0.0341 µg/mL,0.121 µg/mL,,,
C[C@H]1[C@@H](O[C@@H]2O[C@H](CO)[C@H](O)[C@H](O)[C@H]2O)O[C@@H]2O[C@@]3(C)CC[C@H]4[C@H](C)CC[C@@H]1[C@@]24OO3,0.0356 µg/mL,0.0131 µg/mL,,,
CC(=O)O[C@@H]1[C@@H](OC(C)=O)[C@@H](C)O[C@H](COC(=O)CO[C@H]2O[C@@H]3O[C@@]4(C)CC[C@H]5[C@H](C)CC[C@@H]([C@H]2C)[C@@]35OO4)[C@H]1OC(C)=O,0.00019 µg/mL,0.00248 µg/mL,0,5,0
C[C@H]1[C@@H](O[Si](C)(C)C)O[C@@H]2O[C@@]3(C)CC[C@H]4[C@H](C)CC[C@@H]1[C@@]24OO3,0.00042 µg/mL,0.00111 µg/mL,1,4,5
C[C@@H]1CC[C@H]2[C@@H](C)C(=O)O[C@@H]3O[C@@]4(C)CC[C@@H]1[C@]32OO4 [ARTEMISININ],0.00068 µg/mL,,,,

# — ChEMBL document CHEMBL1125460, “Antimalarial activity of new dihydroartemisinin derivatives. 5. Sugar analogues” (J Med Chem, 1992)
